Assay results published in article PMC6683736 (The Journal of Cell Biology, 2019).

How the values were obtained:
SGEF [1] = test: Yeast two-hybrid screen with full-length human SGEF as bait; type: binding; details: mouse kidney cDNA library
MDCK cells [2] = test: Actomyosin organization by IF; type: cell-based, canine
Dlg1 = test: Coimmunoprecipitation of SGEF constructs with GFP-Dlg1, HEK293FT lysates; type: binding, Mouse; details: GFP-trap nanobodies, WB
How it was run: (§1)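 HEK293FT cells were co-transfected by calcium phosphate; medium was changed at 24 h and cells harvested at 48 h. Lysis was in Tris-HCl pH 7.4, MgCl2, 150 mM NaCl, 1% Triton X-100 and protease inhibitors. Equal protein was incubated with GFP-Trap beads for 1 h at 4°C, washed four times, then immunoblotted with anti-GFP and anti-myc (or anti-His).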

[3] = system: Scribble/SGEF/Dlg1 ternary complex; test: Coprecipitation of Scribble with GFP-Dlg1; type: binding; details: HA-Scribble and GFP-Dlg1 coexpressed, IP anti-GFP, HEK293
MDCK cells [4] = test: Height of MDCK monolayer, confocal XZ; type: cell-based, canine; details: average, n = 50 cells
How it was run: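 Confocal XZ sections of confluent control, SGEF-knockdown and rescue MDCK monolayers were acquired on a Leica SP8. Cells were stained for E-cadherin, β-catenin and nuclei, or for F-actin and Hoechst, and monolayer height was measured.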

MDCK cells [5] = test: Zigzag index of tight junctions; type: cell-based, canine
Scribble = test: Coimmunoprecipitation of SGEF constructs with GFP-Scribble, HEK293FT lysates; type: binding, Human; details: GFP-trap nanobodies, WB
Xenopus embryos = test: Junctional localization in gastrula-stage embryos; type: in vivo, Xenopus laevis; details: live confocal, mNeon-tagged
How it was run: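 Embryos were microinjected in the animal hemisphere with mRNAs, either at the two-cell stage (each cell twice) or at the four-cell stage (once). They were raised to gastrula stage (10.5–12) and live-imaged by confocal. mNeon-tagged protein was coexpressed with BFP-ZO-1 (tight junction marker) and PLEKHA7-mCherry (adherens junction marker), and the junctional-to-cytosolic intensity ratio was quantified.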

MDCK cells [6] = test: Apical cell area and axial ratio; type: cell-based, canine; details: major/minor axis aspect ratio
How it was run: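 Apical cell area and axial ratio were measured in control, SGEF-knockdown and WT-rescue MDCK monolayers from two fields in each of two independent experiments (n = 100 cells for area, n = 150 for axial ratio). Plots show min-to-max spread.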

MDCK cells [7] = test: Protein levels and junctional localization by WB and IF; type: cell-based, canine
How it was run: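 Total lysates of confluent control, SGEF-knockdown and WT-rescue MDCK cells were immunoblotted, with tubulin as loading control. For immunofluorescence, cells were fixed in 3.7% paraformaldehyde, permeabilised with 0.1% Triton X-100 and imaged by confocal. Afadin enrichment was scored as the tricellular/bicellular junction intensity ratio (≥200 junctions, at least three fields, two experiments; Mann–Whitney U test).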

RhoG = RhoG activity pulldown; type: cell-based, canine; details: normalized to total RhoG, three independent experiments
How it was run: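 Active RhoG was pulled down with GST–ELMO from total lysates of control, SGEF-knockdown and rescue MDCK cells, then immunoblotted with anti-RhoG. Active levels were normalised to total RhoG; mean ± SEM of three independent experiments.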

MDCK cells [8] = test: 3D cyst lumen formation in matrigel; type: cell-based, canine
SGEF [9] = test: Coimmunoprecipitation of Dlg1 constructs with SGEF, HEK293FT lysates; type: binding, Human; details: WB
How it was run: as §1

**Q.** With “Scribble: Scribble polarity protein, 1–1,630” as the molecule, how does the “potential binding partner for SGEF” value (SGEF [1]) read?
**A.** potential binding partner for SGEF

**Q.** How did the “relative strength of effect on actomyosin array and stress fibers” value (MDCK cells [2]; 16 h, blebbistatin vs Y-27632) turn out when Cc1ccc2c(c1)C(=O)C1(O)CCN(c3ccccc3)C1=N2 (centres unmarked) [blebbistatin, reference compound] was run?
**A.** stronger effect than Y-27632

B1: SGEF 1–414: N-terminal half of SGEF, ends just before DH-PH domain (protein)
chain: MDGESEVDFSSNSITPLWRRRSIPQPHQVLGRSKPRPQSYQSPNGLLITDFPVEDGGTLLAAQIPAQVPTASDSRTVHRSPLLLGAQRRAVANGGTASPEYRAASPRLRRPKSPKLPKAVPGGSPKSPANGAVTLPAPPPPPVLRPPRTPNAPAPCTPEEDLTGLTASPVPSPTANGLAANNDSPGSGSQSGRKAKDPERGLFPGPQKSSSEQKLPLQRLPSQENELLENPSVVLSTNSPAALKVGKQQIIPKSLASEIKISKSNNQNVEPHKRLLKVRSMVEGLGGPLGHAGEESEVDNDVDSPGSLRRGLRSTSYRRAVVSGFDFDSPTSSKKKNRMSQPVLKVVMEDKEKFSSLGRIKKKMLKGQGTFDGEENAVLYQNYKEKALDIDSDEESEPKEQKSDEKIVIHHKPL
modifications: left off: myc (inferred from the legends of Figures 2 and 3), end not stated, kept
**Q.** For B1, which “interaction with Dlg1” value (Dlg1) is on record?
**A.** interacted efficiently with Dlg1

**Q.** And the “formation of Scribble/SGEF/Dlg1 ternary complex” value [3]?
**A.** minimum SGEF mutant that can mediate the formation of the Scribble/SGEF/Dlg1 complex

B2: SGEF 1–400: minimum region required to bind Scribble and Dlg1, no catalytic activity (protein)
chain: MDGESEVDFSSNSITPLWRRRSIPQPHQVLGRSKPRPQSYQSPNGLLITDFPVEDGGTLLAAQIPAQVPTASDSRTVHRSPLLLGAQRRAVANGGTASPEYRAASPRLRRPKSPKLPKAVPGGSPKSPANGAVTLPAPPPPPVLRPPRTPNAPAPCTPEEDLTGLTASPVPSPTANGLAANNDSPGSGSQSGRKAKDPERGLFPGPQKSSSEQKLPLQRLPSQENELLENPSVVLSTNSPAALKVGKQQIIPKSLASEIKISKSNNQNVEPHKRLLKVRSMVEGLGGPLGHAGEESEVDNDVDSPGSLRRGLRSTSYRRAVVSGFDFDSPTSSKKKNRMSQPVLKVVMEDKEKFSSLGRIKKKMLKGQGTFDGEENAVLYQNYKEKALDIDSDEESEPKE
modifications: left off: myc (inferred from the legend of Figure 2), end not stated, kept
**Q.** B2 was tested. Which “interaction with Dlg1” value (Dlg1) did it give?
**A.** able to bind to Dlg1

**Q.** What about the cell height (MDCK cells [4]; Fig. 9 I) of the same molecule?
**A.** 2.57 ± 0.049 µm

**Q.** And the “zigzag index (in words)” value (MDCK cells [5]; compared with SGEF KD, Fig. 9 J)?
**A.** increased significantly

**Q.** And the “rescue of increased contractility” value (MDCK cells [2]; myosin II staining, SGEF KD background)?
**A.** able to rescue the increase in contractility

B3: SGEF 1–227: SGEF deletion mutant, binds to Scribble but not to Dlg1 (protein)
chain: MDGESEVDFSSNSITPLWRRRSIPQPHQVLGRSKPRPQSYQSPNGLLITDFPVEDGGTLLAAQIPAQVPTASDSRTVHRSPLLLGAQRRAVANGGTASPEYRAASPRLRRPKSPKLPKAVPGGSPKSPANGAVTLPAPPPPPVLRPPRTPNAPAPCTPEEDLTGLTASPVPSPTANGLAANNDSPGSGSQSGRKAKDPERGLFPGPQKSSSEQKLPLQRLPSQENEL
modifications: left off: myc (inferred from the legends of Figures 1 and 2), end not stated, kept
**Q.** What does the source list for B3?
**A.** interaction with Scribble (Scribble): sufficient to interact with Scribble; interaction with Dlg1 (Dlg1): did not interact with Dlg1; cell height (MDCK cells [4]; Fig. 9 I): 2.99 ± 0.065 µm; localization at apical junctional complex (Xenopus embryos): localized efficiently to the AJC

B4: SGEF WT: full-length SGEF 1–871, RhoG-specific GEF, myc- or mNeon-tagged (protein)
chain: MDGESEVDFSSNSITPLWRRRSIPQPHQVLGRSKPRPQSYQSPNGLLITDFPVEDGGTLLAAQIPAQVPTASDSRTVHRSPLLLGAQRRAVANGGTASPEYRAASPRLRRPKSPKLPKAVPGGSPKSPANGAVTLPAPPPPPVLRPPRTPNAPAPCTPEEDLTGLTASPVPSPTANGLAANNDSPGSGSQSGRKAKDPERGLFPGPQKSSSEQKLPLQRLPSQENELLENPSVVLSTNSPAALKVGKQQIIPKSLASEIKISKSNNQNVEPHKRLLKVRSMVEGLGGPLGHAGEESEVDNDVDSPGSLRRGLRSTSYRRAVVSGFDFDSPTSSKKKNRMSQPVLKVVMEDKEKFSSLGRIKKKMLKGQGTFDGEENAVLYQNYKEKALDIDSDEESEPKEQKSDEKIVIHHKPLRSTWSQLSAVKRKGLSQTVSQEERKRQEAIFEVISSEHSYLLSLEILIRMFKNSKELSDTMTKTERHHLFSNITDVCEASKKFFIELEARHQNNIFIDDISDIVEKHTASTFDPYVKYCTNEVYQQRTLQKLLATNPSFKEVLSRIESHEDCRNLPMISFLILPMQRVTRLPLLMDTICQKTPKDSPKYEVCKRALKEVSKLVRLCNEGARKMERTEMMYTINSQLEFKIKPFPLVSSSRWLVKRGELTAYVEDTVLFSRRTSKQQVYFFLFNDVLIITKKKSEESYNVNDYSLRDQLLVESCDNEELNSSPGKNSSTMLYSRQSSASHLFTLTVLSNHANEKVEMLLGAETQSERARWITALGHSSGKPPADRTSLTQVEIVRSFTAKQPDELSLQVADVVLIYQRVSDGWYEGERLRDGERGWFPMECAKEITCQATIDKNVERMGRLLGLETNV
modifications: left off: myc, end not stated, kept
**Q.** Which results are given for B4?
**A.** interaction with Scribble (Scribble): confirmed the interaction; interaction with Dlg1 (Dlg1): able to bind efficiently to Dlg1; formation of Scribble/SGEF/Dlg1 ternary complex [3]: Scribble coprecipitated efficiently with Dlg1; cell height (MDCK cells [4]; three independent experiments, Fig. 5 I): 5.61 ± 0.16 µm; zigzag index (MDCK cells [5]; average, 1 = straight line, CTRL 1.24): 1.16; axial ratio (MDCK cells [6]): could be rescued; β-catenin and p120-catenin localization at cell–cell junctions (MDCK cells [7]; IF): restored to normal; localization of Scribble and Dlg1 (MDCK cells [7]; IF, rescue of SGEF KD): restored the normal localization of both Scribble and Dlg1; cadherin-6 levels (MDCK cells [7]; WB): restored to normal levels; E-cadherin level and localization (MDCK cells [7]; WB and IF): restored both the proper expression level and localization of E-cadherin; afadin expression levels and localization at AJs (MDCK cells [7]; WB and IF): rescued to normal levels; actomyosin organization at apical junction (MDCK cells [2]; IF, HyVolution): restored the normal apical and basal actomyosin pattern; active RhoG level (RhoG): returned to normal; cysts with a single lumen (MDCK cells [8]; Fig. 10 D, red and dark green bars, CTRL 65%): 36%; cysts with an open lumen (MDCK cells [8]; Fig. 10 D, red and orange bars, CTRL 100%): 77%; E-cadherin expression in cysts (MDCK cells [8]; IF, 3D cysts): restored to normal levels; cysts with multiple open lumens (MDCK cells [8]; matrigel, 4 d): 40%; localization at apical junctional complex (Xenopus embryos): localized efficiently to the AJC

B5: GUK domain alone: Dlg1 GUK domain, 699–893 (protein, UniProt Q12959 699-893, looked up, fragment)
chain: YVLSYEPVNQQEVNYTRPVIILGPMKDRINDDLISEFPDKFGSCVPHTTRPKRDYEVDGRDYHFVTSREQMEKDIQEHKFIEAGQYNNHLYGTSVQSVREVAEKGKHCILDVSGNAIKRLQIAQLYPISIFIKPKSMENIMEMNKRLTEEQARKTFERAMKLEQEFTEHFTAIVQGDTLEDIYNQVKQIIEEQSG
modifications: GUK domain
**Q.** B5 was tested. Which “interaction with SGEF” value (SGEF [9]) did it give?
**A.** able to interact with SGEF

B6: SH3 domain by itself: Dlg1 SH3 domain, 536–636 (protein, UniProt Q12959 536-636, looked up, fragment)
chain: GQAVTIVAQYRPEEYSRFEAKIHDLREQMMNSSISSGSGSLRTSQKRSLYVRALFDYDKTKDSGLPSQGLNFKFGDILHVINASDDEWWQARQVTPDGESD
modifications: SH3 domain
**Q.** For B6, which “interaction with SGEF” value (SGEF [9]) is on record?
**A.** no detectable binding
